Screens from PubChem BioAssay.
Compounds with a hit are over-represented: about 4.2% of the library has one in this group of screens.
Hep lipid drop: modulators of hepatic lipid droplet formation. AML12 mouse hepatocytes, oleate lipid droplets, BODIPY imaging. inhibition, % at 6.5 µM. hit rate 0.4% among 240,000. AID 1656;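 active = lipid droplet intensity inhibited by at least 50%, with more than 500 cells counted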
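Assay system: AML12 hepatocytes (mouse) / Also added: 100 µM oleic acid challenge / Times: overnight treatment with compound plus oleate / Detection: high-content imaging of BODIPY-stained droplets and DAPI nuclei / Evaluation: % inhibition of lipid droplet signal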
CHOP UPR activ: activators of apoptotic arm of unfolded protein response (CHOP); CHO-CHOP luciferase reporter, UPR activation, luminescence; percent of tunicamycin response over DMSO baseline; activation, % at 10 µM; hit rate 0.34% among 330,000;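 active = at 10 µM dose, activation of 40% or more, normalized to positive control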
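Test system: CHO CHOP reporter cells. Input: 500 CHO-CHOP cells per well. Medium: F12 with 10% FBS. Technique: luciferase luminescence. Measure: percent activation relative to tunicamycin control. Dosing: 10 µM compound, 0.5% DMSO. Timing: 16-18 h cell attachment, then 6 h compound exposure, 37 °C.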
CHOP inh: blocks CHOP induction under ER stress; CHO-K1 CHOP-promoter luciferase, tunicamycin-induced, 15-18 h; inhibition, % at 10 µM; hit rate 3.8% among 220,000; AID 2732;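 active = compounds that reduced the stress-induced luciferase reporter signal by more than about 70% of percent inhibition, limit read from the data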
TMEM16A act: activators or potentiators of mouse TMEM16A chloride channel | HEK293 TMEM16A/YFP-H148Q/I152L, iodide quench fluorescence; hits give low values | B-score at 10 µM | hit rate 0.3% among 340,000 | AID 623877;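 active = fluorescence-ratio B-score plate-corrected deviation score at least 3 library SD below zero, with starting fluorescence score within 5 deviations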;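 note: channel opened by trigger with iodide after compound preincubation; score built on the fluorescence ratio of max minus min over baseline; more negative score means more quench and so TMEM16A activation or potentiation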
Target sequence (Q8BHY3 whole entry, looked up): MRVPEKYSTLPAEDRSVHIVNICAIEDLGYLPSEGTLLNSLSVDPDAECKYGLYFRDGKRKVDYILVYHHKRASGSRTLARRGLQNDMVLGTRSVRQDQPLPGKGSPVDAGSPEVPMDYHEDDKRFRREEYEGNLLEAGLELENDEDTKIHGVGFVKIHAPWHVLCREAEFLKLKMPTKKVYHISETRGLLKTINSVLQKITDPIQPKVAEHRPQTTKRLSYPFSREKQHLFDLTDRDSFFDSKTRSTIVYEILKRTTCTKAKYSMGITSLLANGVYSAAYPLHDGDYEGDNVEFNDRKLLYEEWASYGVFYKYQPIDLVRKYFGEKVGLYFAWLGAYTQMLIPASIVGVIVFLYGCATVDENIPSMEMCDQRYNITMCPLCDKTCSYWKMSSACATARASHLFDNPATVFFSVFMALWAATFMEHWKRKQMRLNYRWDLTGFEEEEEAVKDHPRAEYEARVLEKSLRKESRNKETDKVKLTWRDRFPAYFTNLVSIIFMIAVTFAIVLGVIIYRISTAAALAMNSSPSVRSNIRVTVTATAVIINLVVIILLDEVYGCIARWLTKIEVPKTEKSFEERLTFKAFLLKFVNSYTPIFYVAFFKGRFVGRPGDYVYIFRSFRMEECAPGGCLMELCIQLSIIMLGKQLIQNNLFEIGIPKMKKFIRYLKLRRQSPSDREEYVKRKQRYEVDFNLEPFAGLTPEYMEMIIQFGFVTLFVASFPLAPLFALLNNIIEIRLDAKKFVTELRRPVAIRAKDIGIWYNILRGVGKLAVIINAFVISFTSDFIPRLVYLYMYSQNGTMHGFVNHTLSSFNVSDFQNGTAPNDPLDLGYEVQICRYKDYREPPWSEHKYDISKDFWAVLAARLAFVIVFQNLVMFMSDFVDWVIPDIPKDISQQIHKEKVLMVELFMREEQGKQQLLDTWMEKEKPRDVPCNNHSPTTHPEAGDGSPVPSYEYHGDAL
XBP1 UPR activ: adaptive UPR (XBP1) activation; CHO-XBP1 luciferase reporter, IRE1-XBP1 UPR activation, luminescence; percent of tunicamycin response, DMSO as zero; hit rate 0.33% among 330,000; activation, % at 20 µM;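 active = versus positive control, 20 µM dose yields 30% or more activation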
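Material – CHO cell line with stable XBP1 luciferase reporter · Buffer or medium – F12 plus 10% FBS · Compound – single point, 20 µM final compound, 1% DMSO · Schedule – 16-18 h cell attachment at 37 °C, then 6 h compound exposure · Signal – Steady-Glo luminescence read · Benchmarks – high control tunicamycin 10 µg/mL final, low control DMSO vehicle only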
ANO1 block: blocks the mouse calcium-activated chloride channel TMEM16A; hit rate 1.2% among 310,000; normalized B-score (activity score, 25-100; higher = stronger inhibition) at 10 µM; HEK293 TMEM16A/YFP iodide influx fluorescence, ionomycin;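 active = ratio plate-corrected score three or more library SD toward inhibition, starting fluorescence score within five deviations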;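 note: score derived from kinetic fluorescence span divided by baseline fluorescence per well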
Hits are given with their value; i = inactive; nt = no result shown.

SMILES	Hep lipid drop	CHOP UPR activ	CHOP inh	TMEM16A act	XBP1 UPR activ	ANO1 block
C/C(=C\C(=O)c1ccccc1)NCc1ccc(F)cc1	nt	i	i	i	i	i
Cc1nn(-c2ccccc2)c(Cl)c1/C=C1\SC(=S)NC1=O	i	i	i	i	i	100
Cc1cc(Nc2ccccc2)nn1C(=O)c1ccccc1	nt	i	i	i	i	25
CCN1C(=O)/C(=C2\SC(=S)N(NC(=O)c3ccccc3O)C2=O)c2ccccc21	i	i	i	i	i	100
CC1=CC(=O)C(C(C)C)=C/C1=N/OS(=O)(=O)c1ccccc1	i	i	106	-6.5	i	100
O=c1cc(C(F)(F)F)[nH]c2c(C(F)(F)F)cccc12	i	i	i	i	i	100
CC(C)C[C@H]1CN=C(Nc2ccccc2)N1CC1CCC(C(C)(C)C)CC1 (stereo not given in full)	nt	i	nt	i	i	100
CC(=O)N/C(=C\c1ccccc1)C(=O)OCC(=O)Nc1ccc(C)c(S(=O)(=O)N(C)C)c1	nt	i	nt	i	i	nt
Cc1ccc(-c2nnn(CC(=O)N(c3ccccc3)C(C(=O)NC3CCCC3)c3ccco3)n2)o1 (stereo not given)	i	i	94	i	i	i
CCCCCCCCCC(=O)N1CCN(c2cc3c(cc2F)c(=O)c(C(=O)O)cn3CC)CC1	nt	i	nt	-8.61	i	i
CCOC(=O)C1=C(COc2ccc(C)cc2)NC(=O)NC1c1cc(C)ccc1C (stereo not given)	i	i	90	i	i	i
O=C1CCc2cc(S(=O)(=O)N3CCN(c4cccc(C(F)(F)F)c4)CC3)ccc2N1	nt	i	87	i	i	i
CCC(C(=O)OCC(=O)Nc1cc(Cl)ccc1Cl)c1ccccc1 (stereo not given)	i	i	i	i	i	25
CCC1CC(C(=O)Nc2ccccc2)C(=O)O1 (stereo not given)	nt	i	nt	i	i	i
O=C(c1ccccc1)c1c2c(cc3sc4ccccc4[n+]13)-c1cccc3cccc-2c13	i	nt	82.4	i	nt	100
CCOC(=O)c1nnn(-c2nc(N3CCCC3)nc(N3CCCC3)n2)c1-c1ccccc1	nt	i	89	i	i	i
Cc1ccc(/C=C2\SC(=S)N(CCCC(=O)NNC(=O)c3ccccc3O)C2=O)cc1	i	i	98	i	i	i
CCOC(=O)c1cnn(-c2cc(C)nc3c(-c4ccc(Cl)cc4)c(C)nn23)c1N	nt	nt	84	nt	nt	nt
COc1ccc(OCCC(=O)OCC(=O)NCCC2=CCCCC2)cc1	i	i	i	-34	i	i
O=C1C2C3C=CC(C3=C3CCCCC3)C2C(=O)N1Cc1ccccc1 (stereo not given)	i	i	86.2	i	i	i
COc1ccc(C2=NOC(C(=O)Nc3ccc4c(c3)OCO4)C2)cc1 (stereo not given)	i	i	nt	i	i	i
CCSc1nnc(NC(=O)c2ccc(S(=O)(=O)N(C)C)cc2)s1	i	i	i	i	i	i
C[C@H](NC(=O)[C@@H]1Cc2ccccc2CN1)C(=O)NC1CCCC1	i	i	nt	i	i	i
CC(C)(C)c1ccc(C(=O)Nc2ccc(NC(=O)c3ccco3)cc2)cc1	nt	i	73	i	i	i
CC(C)c1ccc(NC(=O)c2snc3ccc(Cl)cc23)cc1	i	i	79	i	i	i
SMILES	Hep lipid drop	CHOP UPR activ	CHOP inh	TMEM16A act	XBP1 UPR activ	ANO1 block
CCCSc1nc(C)c(C(C)=O)cc1C#N	i	i	70	i	i	i
COc1ccccc1C(O)P(=O)(OC(C)C)c1ccc(N(C)C)cc1 (stereo not given)	i	i	i	i	i	i
CCCN(CCC)c1nc2ccccc2n2c(C)nnc12	i	i	83	i	i	i
CC(C)Oc1ccc(CNC(=O)C2CCCN(S(=O)(=O)N3CCOCC3)C2)cc1 (stereo not given)	i	i	nt	i	i	i
CC(/C=N/NC(=O)c1cc(-c2cccs2)[nH]n1)=C\c1ccccc1	i	i	91	i	i	i
CC(C)CN(C(=O)COC(=O)CCC(=O)c1ccc(F)cc1)c1c(N)n(Cc2ccccc2)c(=O)[nH]c1=O	nt	i	nt	i	i	i
CCOC(=O)c1c(C)n(CC(O)CN(C)C)c2cc(Br)c(OC)cc12 (stereo not given)	i	i	i	i	i	i
COc1cccc(Nc2nc(N)c([N+](=O)[O-])c(NCc3ccccc3)n2)c1	i	i	i	i	i	i
CCCc1nc2ccccc2c(=O)n1/N=C/c1ccccc1O	nt	i	i	i	i	i
CCCCn1c(N)c(N(CCOC)C(=O)c2cccc(-n3cnnn3)c2)c(=O)[nH]c1=O	nt	i	nt	i	i	i
COc1ccc(Sc2cc(C(F)(F)F)nc(-c3ccccn3)n2)cc1	nt	i	82.7	i	i	i
Cc1ccc2c(c1)/C(=N/OS(=O)(=O)c1ccccc1)CCS2	nt	i	nt	i	i	i
COc1ccc(O)c(C(=O)CC(=O)c2ccccc2C)c1	i	i	104	i	i	i
O=C(CCCCn1c(=O)c2ccccc2n(Cc2ccccc2F)c1=O)NC1CCN(Cc2ccccc2)CC1	i	i	79.1	i	i	i
COc1ccc(CC(=O)Nc2ccc(N3CCCC3)c(C)c2)cc1	i	i	nt	i	i	i
O=C(CN1CCN(S(=O)(=O)c2ccc(Cl)cc2)CC1)NCc1cccs1	nt	i	nt	i	i	i
Cc1ccc(-c2nnc(Nc3ccccc3)o2)cc1	nt	i	84	i	i	i
O=Cc1ccc(OC(=O)c2cc(Cl)nc3ccccc23)cc1	i	i	85	i	i	i
Cc1ccc(NS(=O)(=O)c2ccc(NC(=O)CSc3ccc(Cl)cc3)cc2)c(C)c1	nt	i	70	i	i	25
O=S(=O)(NCCc1csc(-c2ccc(C(F)(F)F)cc2)n1)c1ccc2c(c1)OCCO2	i	i	81	i	i	i
O=C(CSc1ncnc2c1cnn2-c1ccc(F)cc1)NCc1ccc2c(c1)OCO2	i	i	88.6	i	i	i
Cc1ccc(C(=O)Nc2ccccc2C(=O)N2CC3(C)CC2CC(C)(C)C3)cc1 (stereo not given)	i	i	93	i	i	i
CCOc1ccccc1N1CCN(C(=O)c2ccc3[nH]c4c(c3c2)CCCC4)CC1	i	i	i	i	i	i
C=CCn1c(SCc2ccc(F)cc2)nc2c1c(=O)[nH]c(=O)n2C	nt	i	i	i	i	i
CC(NC(=O)Nc1ccc(Cl)cc1)c1ccccc1 (stereo not given)	i	i	nt	i	i	i
SMILES	Hep lipid drop	CHOP UPR activ	CHOP inh	TMEM16A act	XBP1 UPR activ	ANO1 block
CC(OC(=O)C1CCCCC1)C(=O)Nc1cccc(Cl)c1 (stereo not given)	i	i	i	i	i	i
COc1ccc(NC(C)C(=O)N/N=C/c2ccccc2OCc2ccc(Br)cc2)cc1 (stereo not given)	nt	i	i	i	i	i
Cc1ccc(Nc2nc(-c3ccc(F)cc3)cs2)nc1	nt	i	nt	i	i	i
O=C(Nc1ccc([N+](=O)[O-])cc1)N1CCN(C(=O)C2CCCO2)CC1 (stereo not given)	i	i	nt	i	i	i
N#Cc1c(-n2cccc2/C=N/O)sc2c1CCCC2	nt	i	i	i	i	i
C[C@@H](NC(=O)c1nc[nH]c1C(=O)NC1CCN(C(=O)OC(C)(C)C)CC1)c1ccccc1	nt	i	nt	i	i	nt
